Laboratory results: ChEMBL document CHEMBL1126625, “7-Azetidinylquinolones as antibacterial agents. Synthesis and structure-activity relationships” (J Med Chem, 1993)
≈ marks a conversion by molar mass, not a printed value.

Experiments:
Enterococcus faecalis = assay: Minimum inhibitory concentration (MIC) preventing growth of Streptococcus faecalis ATCC 10541; assay type: functional
Enterobacter cloacae = assay: Minimum inhibitory concentration (MIC)preventing growth of Enterobacter cloacae; assay type: functional
Escherichia coli [1] = assay: Minimum inhibitory concentration (MIC)preventing growth of Escherichia coli; assay type: functional
Staphylococcus aureus [2] = assay: Minimum inhibitory concentration (MIC) preventing growth of […]; assay type: functional
Klebsiella pneumoniae = assay: Minimum inhibitory concentration (MIC)preventing growth of Klebsiella pneumoniae; assay type: functional
Bacillus cereus = assay: Minimum inhibitory concentration (MIC) preventing growth of Bacillus cereus; assay type: functional
Morganella morganii = assay: Minimum inhibitory concentration (MIC) preventing growth of Morganella morganii; assay type: functional
Proteus vulgaris = assay: Minimum inhibitory concentration (MIC) preventing growth of Proteus vulgaris; assay type: functional
Bacillus subtilis = assay: Minimum inhibitory concentration (MIC) preventing growth of Bacillus subtilis; assay type: functional
Pseudomonas aeruginosa [3] = assay: Minimum inhibitory concentration (MIC)preventing growth of Pseudomonas aeruginosa; assay type: functional
[4] = system: Staphylococcus epidermidis; assay: pIn vitro minimum inhibitory concentration (MIC) that prevented growth of Staphylococcus epidermidis ATCC 155-1 (Se) after incubation at 37 degree C for 18 h; assay type: functional
[5] = system: Staphylococcus epidermidis; assay: Minimum inhibitory concentration (MIC) preventing growth of Staphylococcus epidermidis; assay type: functional
Escherichia coli [6] = assay: Efficacy on systemic infections after oral administration in mice was determined against Escherichia coli HM-42; assay type: functional
In short: (§1)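 Mouse protection test using 4 groups of 10 mice. Mice were infected intraperitoneally with a bacterial suspension slightly above LD100. A single oral dose was given immediately after infection, with four doses, one per group, chosen from in vitro activity. Survival was scored after one week, and ED50 (total mg/kg protecting 50% of mice) was interpolated from group survival rates.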

Staphylococcus aureus [7] = assay: Efficacy on systemic infections after oral administration in mice was determined against […] HS-93; assay type: functional; in short: as §1
Pseudomonas aeruginosa [8] = assay: Efficacy on systemic infections after oral administration in mice was determined against Pseudomonas aeruginosa HS-116; assay type: functional; in short: as §1
Mus musculus = assay: Blood level after oral administration in mice (50 mg/kg) was determined by bioassay procedure and represent total activity present in the serum; assay type: ADME, organism-based; conditions: in vivo
In short: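 Single oral dose of 50 mg/kg to mice. Blood taken from groups of six mice at 0.5, 1, 2 and 4 h after dosing. Serum levels measured by disk agar diffusion bioassay with Bacillus subtilis ATCC 6633 on Seed Agar, plates incubated 18 h at 37 °C, giving total activity in serum. AUC 0-4 h expressed as μg/mL […].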

MIC (Enterococcus faecalis)	MIC (Enterobacter cloacae)	MIC (Escherichia coli [1])	MIC (Staphylococcus aureus [2])	MIC (Klebsiella pneumoniae)	MIC (Bacillus cereus)	MIC (Morganella morganii)	MIC (Proteus vulgaris)	MIC (Bacillus subtilis)	MIC (Pseudomonas aeruginosa [3])	MIC [4]	MIC [5]	AUC (Mus musculus)	SMILES	ED50 (Escherichia coli [6])	ED50 (Staphylococcus aureus [7])	ED50 (Pseudomonas aeruginosa [8])
0.5 µg/mL (≈ 1.44 µM)	0.12 µg/mL (≈ 0.345 µM)	0.12 µg/mL (≈ 0.345 µM)	0.5 µg/mL (≈ 1.44 µM)	0.015 µg/mL (≈ 0.0432 µM)	0.5 µg/mL (≈ 1.44 µM)	0.25 µg/mL (≈ 0.72 µM)	1 µg/mL (≈ 2.88 µM)	0.12 µg/mL (≈ 0.345 µM)	2 µg/mL (≈ 5.76 µM)	0.25 µg/mL (≈ 0.72 µM)			CC1COc2c(N3CC(C)(N)C3)c(F)cc3c(=O)c(C(=O)O)cn1c23 (stereo unspecified)			
0.25 µg/mL (≈ 0.752 µM)	0.03 µg/mL (≈ 0.0903 µM)	0.03 µg/mL (≈ 0.0903 µM)	0.25 µg/mL (≈ 0.752 µM)	0.03 µg/mL (≈ 0.0903 µM)	0.12 µg/mL (≈ 0.361 µM)	0.06 µg/mL (≈ 0.181 µM)	0.12 µg/mL (≈ 0.361 µM)	0.03 µg/mL (≈ 0.0903 µM)	0.5 µg/mL (≈ 1.5 µM)		0.12 µg/mL (≈ 0.361 µM)	31700 ng·h/mL	CC1(N)CN(c2nc3c(cc2F)c(=O)c(C(=O)O)cn3C2CC2)C1	2.8 mg/kg	10.7 mg/kg	52 mg/kg
0.25 µg/mL (≈ 0.571 µM)	0.12 µg/mL (≈ 0.274 µM)	0.03 µg/mL (≈ 0.0685 µM)	0.06 µg/mL (≈ 0.137 µM)	0.03 µg/mL (≈ 0.0685 µM)	0.06 µg/mL (≈ 0.137 µM)	0.25 µg/mL (≈ 0.571 µM)	0.12 µg/mL (≈ 0.274 µM)	0.03 µg/mL (≈ 0.0685 µM)	0.5 µg/mL (≈ 1.14 µM)		0.06 µg/mL (≈ 0.137 µM)	23300 ng·h/mL	CC1(N)CN(c2c(F)cc3c(=O)c(C(=O)O)cn(-c4ccc(F)cc4F)c3c2Cl)C1	1.5 mg/kg	1.2 mg/kg	43 mg/kg
